Screening results as filed in PubChem BioAssay.
Rows were chosen to be rich in hits. Some 3.2% of all compounds tested hit in one or more screens of this group.
HTRA1 inh: HTRA1 serine protease inhibitors, primary screen, biochemical, fluorescence polarization, HTS | recombinant HTRA1, FP-rhodamine activity-based probe | inhibition, % at 5.96 µM | actives 0.5% (n = 340,000) | AID 504803, 2011; in the data active means inhibition above about 36%;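 further: 0% = enzyme with DMSO and 100% = wells lacking enzyme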
Target sequence (Q92743 whole entry, looked up): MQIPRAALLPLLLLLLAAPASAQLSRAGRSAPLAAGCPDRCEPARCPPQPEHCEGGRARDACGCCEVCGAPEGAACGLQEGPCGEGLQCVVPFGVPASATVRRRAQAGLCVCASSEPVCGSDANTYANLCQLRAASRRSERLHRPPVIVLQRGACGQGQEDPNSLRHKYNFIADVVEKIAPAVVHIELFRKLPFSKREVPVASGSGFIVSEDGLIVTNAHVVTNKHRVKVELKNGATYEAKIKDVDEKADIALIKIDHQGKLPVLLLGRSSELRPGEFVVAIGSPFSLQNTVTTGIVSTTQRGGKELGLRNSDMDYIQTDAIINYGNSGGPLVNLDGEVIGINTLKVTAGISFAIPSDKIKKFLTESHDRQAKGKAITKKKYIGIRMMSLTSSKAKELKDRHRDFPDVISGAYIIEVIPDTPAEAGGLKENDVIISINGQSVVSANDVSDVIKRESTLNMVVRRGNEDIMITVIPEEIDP
ABHD4 inh: ABHD4 inhibitors, primary screen, biochemical, fluorescence polarization, mouse. actives 0.54% (n = 370,000). inhibition, % at 8.92 µM. AID 720543, 2013. purified mABHD4, FP-Rh probe fluorescence polarization. (Lyso)-N-acylphosphatidylethanolamine lipase (Mus musculus), Q8VD66;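 active means inhibition exceeding the mean over every tested compound plus 3 SD, cut at about 30% in these data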;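 further: 0% = plate median of compound wells and 100% = S159A mutant with DMSO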
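Test system: mABHD4 protein; Read-out basis: % inhibition; Incubation: 45 min + 60 min at 25 °C; Repeats: single replicate; Technique: fluorescence polarization with parallel and perpendicular emission, 525/598 nm; Compound: 8.92 µM, single dose; Benchmarks: full inhibition S159A mutant plus DMSO, zero as sample-well median.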
PRMT1 FP inh: PRMT1 methyltransferase inhibitors, primary screen, biochemical, fluorescence polarization. actives 1.3% (n = 370,000). inhibition, % at 2.79 µM. AID 652257, 2013. Protein arginine N-methyltransferase 1 (Homo sapiens), Q99873. recombinant PRMT1, activity-based probe fluorescence polarization;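 active means inhibition above about 21% made by adding two undisclosed values, limit read from the data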
LEDGF integ inh: blockers of LEDGF/p75-dependent integrase strand transfer – biochemical, TR-FRET, high throughput, primary screen; HIV-1 integrase (with human LEDGF/p75); TR-FRET IN-LEDGF/p75 DNA integration, Eu/Cy5; inhibition, % at 3.7 µM; actives 0.64% (n = 370,000); AID 743269, 2014;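 active means inhibition above the screen-wide mean plus 3 SD, cut at about 13% in these data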;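 further: signal is the Cy5 over europium emission ratio at 671 and 618 nm; 0% = plate median of compound wells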
DAGLB inhibitor: DAGLB lipase inhibitors, primary screen, biochemical, fluorescence, HTS; HEK293T DAGLB membrane lysate, EnzChek fluorogenic substrate; inhibition, % at 5.17 µM; actives 0.059% (n = 340,000); AID 504411, 2011; in the data active means inhibition above about 34%;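 further: 0% = enzyme with vehicle and 100% = wells lacking enzyme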
rCAG RNA binder: binders of r(CAG) RNA repeats, primary screen, biochemical, fluorescence; AID 651821, 2012; inhibition, % at 3 µM; actives 1.3% (n = 370,000); r(CAG) RNA repeat, TO-PRO-1 dye displacement fluorescence;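 active means inhibition above the plate cutoff, the mean of all test compounds on that plate plus 3 SD, cut at about 35% in these data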;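 further: 0% = DMSO alone and 100% = 100 µM mitoxantrone as full dye displacement; higher means more dye released from RNA so lower well fluorescence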
rCAG binder conf: small molecules binding CAG repeat RNA – biochemical, fluorescence, confirmation | shares compounds with rCAG RNA binder | inhibition, % at 3 µM | actives 70% (n = 4,300) | r(CAG) RNA repeat, TO-PRO-1 dye displacement fluorescence;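 active means inhibition above a per-plate cutoff, the mean inhibition of sample wells plus 3 SD, cut at about 35% in these data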;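 further: loss of TO-PRO-1 fluorescence as compound displaces dye from 1x1 AA loop RNA; 0% = DMSO only wells and 100% = 100 µM mitoxantrone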
DNA CAG counter: displacement of TO-PRO-1 from CAG DNA duplex, counter-screen for rCAG RNA repeat binder project, biochemical, fluorescence, TO-PRO-1 dye, d(CAG) DNA oligo; shares compounds with rCAG RNA binder; d(CAG) DNA oligo TO-PRO-1 dye displacement; inhibition, % at 3 µM; actives 94% (n = 4,300);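 active means inhibition above its plate's cutoff, the mean test-well inhibition plus 3 SD, cut at about 4.8% in these data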;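 further: 0% = DNA dye mix with DMSO and 100% = 100 µM mitoxantrone; hits displace the dye from DNA and so lower well fluorescence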
DNA CAG DR: inhibitors of DNA CAG/GTC TO-PRO-1 complex, dose response, counter-screen for rCAG RNA repeat binder project, biochemical, fluorescence, TO-PRO-1 dye | IC50, µM | DNA CAG/GTC duplex TO-PRO-1 dye displacement fluorescence | actives 20% (n = 250) | shares compounds with rCAG RNA binder; in the data active means IC50 below about 10 µM
Active calls of the source: *; · = not tested or not shown.

SMILES | HTRA1 inh | ABHD4 inh | PRMT1 FP inh | LEDGF integ inh | DAGLB inhibitor | rCAG RNA binder | rCAG binder conf | DNA CAG counter | others
COc1cc(CC(=O)N(CC(C)C)C2CCS(=O)(=O)C2)cc(OC)c1OC (stereo unspecified) | -5.7 | 2.0 | -1.5 | 2.0 | 3.6 | 1.5 | · | ·
CC(C)(C)c1ccc(OCC(=O)NNC(=S)NC(=O)c2ccccc2[N+](=O)[O-])c(Br)c1 | -6.3 | 0.9 | -3.0 | 0.5 | 11.5 | 77.9* | 85.2* | 54.9*
COc1ccc(C(=O)OCC(=O)NCC2CCCCC2)c(OC)c1 | -7.5 | 6.5 | 1.7 | -0.8 | -5.5 | -5.1 | · | ·
CCCCCCC12C(=Cc3cc4c(cc31)OCCO4)c1cc(OC)c(OC)cc1C(CC(=O)O)N2C(=O)OC (stereo unspecified) | · | 27.6 | 3.3 | 1.9 | · | 43.4* | 35.2* | 7.0*
COC(=O)CCCC1=CC2=CC(=O)C(C)(OC(=O)C3CCCC3)C(=O)C2=CO1 (stereo unspecified) | 19.7 | · | · | · | 1.5 | · | · | ·
CCN(CC)CCN1c2ccccc2Sc2ccc3ccccc3c21 | 0.3 | 12.8 | 4.7 | -1.0 | -0.6 | 0.1 | · | ·
O=C(Nc1ccccc1N1CCOCC1)c1cc(=O)[nH]c2ccccc12 | 2.3 | -3.9 | 4.2 | 0.1 | 0.4 | 1.9 | · | ·
Cc1nc(C#N)c(N/N=C/c2cccc(Cl)c2)o1 | 2.4 | 8.7 | 1.6 | 1.1 | 1.2 | 5.5 | · | ·
CC1(C(=O)NS(=O)(=O)c2ccc3c(c2)CCO3)CCN1C(=O)Cc1ccc(-c2ccccc2)cc1 (stereo unspecified) | · | -0.8 | 2.1 | -2.2 | · | 46.9* | 70.3* | 27.3* | DNA CAG DR=>29.9
O=C(COc1ccccc1Cl)Nc1ccccc1C(=O)Nc1cccc(C(=O)O)c1 | -12.2 | -22.4 | 1.9 | 3.0 | 3.5 | 39.6* | 22.9 | 2.3
O=C(c1cc(C(=O)N2CCOCC2)c2nc3ccccc3n2c1)c1cc(Cl)cc(Cl)c1O | 5.7 | 9.6 | 1.9 | -5.3 | 12.3 | 45.5* | 44.3* | 12.0*
Cc1cccc(-n2ccc(=O)c(C(=O)Nc3ccc(S(=O)(=O)Nc4onc(C)c4C)cc3)n2)c1 | 11.5 | 1.7 | -1.3 | 2.0 | -9.4 | 39.1* | 43.4* | 12.3*
CC(C)c1ccc(CC(=O)N2CCC2(C)C(=O)NS(=O)(=O)c2cccc(OC(F)F)c2)cc1 (stereo unspecified) | · | 8.7 | 3.0 | -0.3 | · | 35.1* | 27.0 | 4.1
Cc1ccc(S(=O)(=O)Nc2nc3ccccc3nc2N2CCN(c3ccccc3F)CC2)cc1 | -7.3 | -4.9 | 3.3 | 0.5 | 7.0 | 53.7* | 67.7* | 27.9*
O=[N+]([O-])c1ncccc1Oc1nc(-c2cccnc2)nc2ccccc12 | 7.7 | 1.6 | -0.3 | 4.6 | -0.2 | 0.0 | · | ·
CN(c1ccc(Cl)cc1)S(=O)(=O)c1nnc(NC(=O)c2ccco2)s1 | -13.9 | -6.9 | 0.8 | 2.2 | 7.8 | 38.7* | 27.1 | 7.4*
Cc1ccc(CSc2nc3c(c(SCC(=O)O)n2)CCCC3)cc1 | -10.4 | 4.3 | 4.1 | 2.2 | 4.3 | 35.5* | 22.7 | 5.7*
CCOc1ccc(N=C2SC(C(=O)Nc3ccccc3C#N)C(N)=C2C(=O)Nc2ccc(Cl)cc2)cc1 (stereo unspecified) | -47.3 | -82.9 | 3.7 | 0.6 | 1.5 | 38.6* | 28.3 | 16.5*
COc1ccc(Cl)c(NC(=O)C/C(C)=N/NC(=O)CCc2ccccc2)c1 | -6.9 | -34.7 | -0.8 | 3.8 | -2.2 | 37.1* | 2.6 | -0.1
Cc1ccc(S(=O)(=O)Nc2ccccc2O)cc1 | · | -0.1 | 3.6 | -4.6 | · | 1.4 | · | ·
CCOC(=O)c1c(-c2ccc3ccccc3c2)csc1NC(=O)CCCC(=O)O | -10.7 | 10.0 | 0.1 | 3.6 | 4.2 | 44.6* | 50.4* | 14.0*
O=C(CSCc1ccc(Cl)cc1)Nc1cccc(C(=O)Nc2ccccc2C(=O)O)c1 | -67.6 | -46.8 | 1.5 | 3.3 | 13.8 | 75.6* | 82.6* | 43.3*
COc1cc(/C=C2/C(=O)NN(c3ccc(Cl)cc3)C2=O)cc(OC)c1O | 0.9 | 25.4 | 16.2 | 0.0 | 16.9 | 37.2* | 13.4 | 4.5*
O=C1/C(=C\c2cc(Br)cc(Br)c2O)SC(=S)N1Cc1ccccc1 | -33.7 | · | · | · | 11.1 | · | · | ·
CCOc1cc(/C=C\c2nc(O)c([N+](=O)[O-])c(=O)[nH]2)ccc1OC(C)CC (stereo unspecified) | 1.2 | -7.2 | -0.7 | 2.4 | 7.7 | 44.7* | 45.7* | 9.5* | DNA CAG DR=>29.9
SMILES | HTRA1 inh | ABHD4 inh | PRMT1 FP inh | LEDGF integ inh | DAGLB inhibitor | rCAG RNA binder | rCAG binder conf | DNA CAG counter | others
O=C1/C(=C\c2ccccn2)SC(=S)N1Nc1ncc(C(F)(F)F)cc1Cl | -2.8 | · | · | · | 3.0 | · | · | ·
COc1ccccc1-n1cc(CN2CCN(CC(C)C)C(CCO)C2)cn1 (stereo unspecified) | -1.6 | -1.6 | 2.9 | 0.9 | 0.6 | -5.1 | · | ·
COc1ccc(/C=C2/SC(=S)N(NS(=O)(=O)c3ccc(C)cc3)C2=O)cc1 | -12.8 | -4.5 | 5.5 | 8.0 | 21.5 | 84.1* | 83.6* | 46.5*
CC(=O)Nc1cccc(C(=O)O)n1 | 4.1 | 4.4 | 0.0 | -1.6 | 1.4 | 0.2 | · | ·
O=C(CSc1c2c(nc3cc(Cl)ccc13)CCCC2)NCCN1CCOCC1 | -25.3 | 2.4 | 0.9 | 1.8 | -4.1 | -6.0 | · | ·
CCC1=NN(C(=O)Cc2ccccc2)C(O)(c2ccncc2)C1 (stereo unspecified) | 2.8 | -1.3 | -1.3 | 2.8 | 1.0 | -4.0 | · | ·
O=C(O)CC(c1cccc(Cl)c1)n1cccc1 (stereo unspecified) | -3.9 | -1.6 | -0.5 | -4.8 | 3.2 | 3.0 | · | ·
